These results are taken from ChEMBL document CHEMBL1145781, “Synthesis and structure-activity relationships of 5-amino-6-fluoro-1-[(1R,2S)-2-fluorocyclopropan-1-yl]-8-methylquinolonecarboxylic acid antibacterials having fluorinated 7-[(3R)-3-(1-aminocyclopropan-1-yl)pyrrolidin-1-yl] substituents” (J Med Chem, 2003).

The test system of data set [1] is Enterococcus sp. As to the kind of experiment: Antibacterial activity was determined against clinically isolated vancomycin-A resistant enterococci (VRE) strains (33 strains). Type of data set: functional.
Data set [2] deals with Enterococcus sp. As to the kind of experiment: Antibacterial activity was determined against clinically isolated vancomycin-B resistant enterococci (VRE) strains (10 strains). It is filed as functional.
Another data set relates to Escherichia coli. As to the kind of experiment: Antibacterial activity was determined against Escherichia coli NIHJ strain after incubation at 37 degrees C for 18 h. It is filed as functional.
The test system of a further data set is Enterococcus faecalis. As to the kind of experiment: Antibacterial activity was determined against Enterococcus faecalis ATCC 19433 strain after incubation at 37 degrees C for 18 h. It is filed as functional. As to conditions: ATCC 19433, 18 h.
Another data set concerns Klebsiella pneumoniae. As to the kind of experiment: Antibacterial activity was determined against Klebsiella pneumoniae type II strain after incubation at 37 degrees C for 18 h. It is filed as functional.
Another data set relates to Pseudomonas aeruginosa. As to the kind of experiment: Antibacterial activity was determined against Pseudomonas aeruginosa PAO1 strain after incubation at 37 degrees C for 18 h. Type of data set: functional.
For data set [3], the system named is Staphylococcus epidermidis. As to the kind of experiment: Antibacterial activity was determined against Staphylococcus epidermis 56500 strain after incubation at 37 degrees C for 18 h. Type of data set: functional.
Data set [4] concerns Staphylococcus aureus. As to the kind of experiment: Antibacterial activity was determined against Staphylococcus aureus FDA 209-P strain after incubation at 37 degrees C for 18 h. Type of data set: functional.
For a further data set, the system named is Streptococcus pyogenes. As to the kind of experiment: Antibacterial activity was determined against Streptococcus pyogenes G-36 strain after incubation at 37 degrees C for 18 h. It is filed as functional.
The subject of data set [5] is Streptococcus pneumoniae. As to the kind of experiment: Antibacterial activity was determined against Streptococcus pneumoniae J-24 strain after incubation at 37 degrees C for 18 h. Type of data set: functional.
Data set [6] deals with Staphylococcus aureus. As to the kind of experiment: Antibacterial activity was determined against clinically isolated Levofloxacin-methicillin resistant Staphylococcus aureus (LVFX-r MRSA) strains (74 strains). It is filed as functional.
For a further data set, the system named is Streptococcus mitis. As to the kind of experiment: Antibacterial activity was determined against Streptococcus mitis IID685 strain after incubation at 37 degrees C for 18 h. It is filed as functional.
In data set [7] the test system is Streptococcus pneumoniae. As to the kind of experiment: Antibacterial activity was determined against clinically isolated penicillin resistant Streptococcus pneumoniae (PRSP) strains (50 strains). It is filed as functional.
For data set [8], the system named is Staphylococcus aureus. As to the kind of experiment: Antibacterial activity was determined against clinically isolated Levofloxacin-methicillin resistant Staphylococcus aureus (LVFX-r MRSA) strains (74 strains); Range= 0.5-128 ug/mL. Type of data set: functional. The method, boiled down: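 Twofold broth microdilution in Mueller–Hinton broth, inoculum about 10^5 CFU per well. Plates incubated 18 h at 37 °C. MIC taken as the lowest concentration preventing visible growth. Organisms were clinical resistant Gram-positive isolates.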

The nature of data set [9]: Solubility was determined in water. Type of data set: physicochemical.
The nature of data set [10]: Mortality was determined after 50 mg/kg dose administered intravenously to 5-week old male mice at a speed of 0.2 mL/min counted on day 7 for total 2 mice. Type of data set: ADME, organism-based. Also on record: dose 50 mg/kg, route intravenous. As to conditions: mouse, in vivo, iv. Summed up:
(§1)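 Male Slc:ddY mice, 5 weeks old. Compound dissolved in 0.1 N NaOH in saline at varied concentrations and given as a single IV injection at 0.2 mL/min, total volume 10 mL/kg body weight. Deaths counted on day 7 and reported as dead/tested.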

Data set [11] in a line: Mortality was determined after 100 mg/kg dose administered intravenously to 5-week old male mice at a speed of 0.2 mL/min counted on day 7 for total 2 mice. It is filed as ADME, organism-based. Also on record: dose 100 mg/kg, route intravenous. As to conditions: mouse, in vivo, iv. Summed up:
as §1

The nature of data set [12]: Mortality was determined after 150 mg/kg dose administered intravenously to 5-week old male mice at a speed of 0.2 mL/min counted on day 7 for total 2 mice. It is filed as ADME, organism-based. More on the design: dose 150 mg/kg, route intravenous. As to conditions: mouse, in vivo, iv. The method, boiled down: as §1
Data set [13] can be described thus: Mortality was determined after 50 mg/kg dose administered intravenously to 5-week old male mice at a speed of 0.2 mL/min counted on day 7 for total 5 mice. It is filed as ADME, organism-based. More on the design: dose 50 mg/kg, route intravenous. As to conditions: mouse, in vivo, iv. The method, boiled down:
as §1

Molecules are shown by their SMILES. Values after ≈ are worked out from the molar mass of the structure shown.

`COc1c(N2CCNC(C)C2)c(F)cc2c(=O)c(C(=O)O)cn(C3CC3)c12` (centres undefined) [GATIFLOXACIN]: the MIC50 amounted to 16 µg/mL (≈ 42.6 µM) in the data set with Enterococcus sp. [1], 2 µg/mL (≈ 5.33 µM) against Enterococcus sp. [2], 4 µg/mL (≈ 10.7 µM) in the data set on Staphylococcus aureus [6] and 0.25 µg/mL (≈ 0.666 µM) against Streptococcus pneumoniae [7]. In addition, the MIC90 against Enterococcus sp. [1] was 32 µg/mL (≈ 85.2 µM); in the data set on Enterococcus sp. [2], 16 µg/mL (≈ 42.6 µM); in the data set with Staphylococcus aureus [6], 32 µg/mL (≈ 85.2 µM); against Streptococcus pneumoniae [7], 0.25 µg/mL (≈ 0.666 µM). Besides, the MIC in the data set with Escherichia coli is 0.006 µg/mL (≈ 0.016 µM); with Enterococcus faecalis it was 0.39 µg/mL (≈ 1.04 µM); against Klebsiella pneumoniae, 0.05 µg/mL (≈ 0.133 µM); in the data set with Pseudomonas aeruginosa, 0.39 µg/mL (≈ 1.04 µM); in data set [3], 0.2 µg/mL (≈ 0.533 µM); against Staphylococcus aureus [4] it was 0.05 µg/mL (≈ 0.133 µM). The figures for the MIC against Streptococcus pyogenes, against Streptococcus pneumoniae [5] and against Streptococcus mitis were 0.39 µg/mL (≈ 1.04 µM), 0.2 µg/mL (≈ 0.533 µM) and 0.2 µg/mL (≈ 0.533 µM), respectively.

`C[C@H]1COc2c(N3CCN(C)CC3)c(F)cc3c(=O)c(C(=O)O)cn1c23.C[C@H]1COc2c(N3CCN(C)CC3)c(F)cc3c(=O)c(C(=O)O)cn1c23.O` [LEVOFLOXACIN] had an MIC in the data set on Staphylococcus aureus [8] of 128 µg/mL.

For `NCC[C@H](O)C(=O)N[C@@H]1C[C@H](N)[C@@H](O[C@H]2O[C@H](CN)CC[C@H]2N)[C@H](O)[C@H]1O[C@H]1O[C@H](CO)[C@@H](O)[C@H](N)[C@H]1O` [ARBEKACIN], the MIC50 against Enterococcus sp. [1] stood at 16 µg/mL (≈ 29 µM); in the data set with Enterococcus sp. [2], 32 µg/mL (≈ 57.9 µM); with Staphylococcus aureus [6], 8 µg/mL (≈ 14.5 µM); against Streptococcus pneumoniae [7], 16 µg/mL (≈ 29 µM). The MIC90 is 64 µg/mL (≈ 116 µM) with Enterococcus sp. [1], greater than 128 µg/mL in the data set with Enterococcus sp. [2], 32 µg/mL (≈ 57.9 µM) against Staphylococcus aureus [6] and 32 µg/mL (≈ 57.9 µM) with Streptococcus pneumoniae [7].

As for `Cc1c(N2CC[C@@H](CN)C2)c(F)c(N)c2c(=O)c(C(=O)O)cn(C3C[C@@H]3F)c12` (single isomer, unassigned), in data set [9], the solubility was determined as 404 µg/mL (≈ 1030 µM). For the same compound, the MIC was 0.013 µg/mL (≈ 0.0331 µM) in the data set with Escherichia coli; 0.025 µg/mL (≈ 0.0637 µM) against Enterococcus faecalis; 0.1 µg/mL (≈ 0.255 µM) in the data set on Klebsiella pneumoniae; 0.1 µg/mL (≈ 0.255 µM) in the data set with Pseudomonas aeruginosa; 0.006 µg/mL (≈ 0.0153 µM) in data set [3]; no more than 0.003 µg/mL against Staphylococcus aureus [4]. For the same compound, the MIC was determined as 0.013 µg/mL (≈ 0.0331 µM) in the data set on Streptococcus pyogenes, 0.013 µg/mL (≈ 0.0331 µM) in the data set with Streptococcus pneumoniae [5] and 0.006 µg/mL (≈ 0.0153 µM) against Streptococcus mitis. Moreover, the Dead in data set [10], in data set [11] and in [12] was 2 in each case.

As to `Cc1c(N2C[C@H](F)[C@@H](C3(N)CC3)C2)c(F)c(N)c2c(=O)c(C(=O)O)cn([C@@H]3C[C@@H]3F)c12`, the MIC was no more than 0.003 µg/mL in the data set with Escherichia coli; 0.013 µg/mL (≈ 0.0298 µM) in the data set with Enterococcus faecalis; 0.013 µg/mL (≈ 0.0298 µM) in the data set with Klebsiella pneumoniae; 0.2 µg/mL (≈ 0.458 µM) in the data set on Pseudomonas aeruginosa; no more than 0.003 µg/mL in data set [3]; no more than 0.003 µg/mL with Staphylococcus aureus [4]. In addition, the MIC against Streptococcus pyogenes, against Streptococcus pneumoniae [5] and in the data set with Streptococcus mitis was no more than 0.003 µg/mL each time. Further, the values for the Dead in data set [13], in [11] and in data set [12] were 0, 2 and 2, respectively.

In the case of `COc1c(N2C[C@@H]3CCCN[C@@H]3C2)c(F)cc2c(=O)c(C(=O)O)cn(C3CC3)c12` [MOXIFLOXACIN], the MIC with Escherichia coli was no more than 0.003 µg/mL; against Enterococcus faecalis, 0.2 µg/mL (≈ 0.498 µM); against Klebsiella pneumoniae, 0.025 µg/mL (≈ 0.0623 µM); against Pseudomonas aeruginosa, 0.2 µg/mL (≈ 0.498 µM); in data set [3], 0.1 µg/mL (≈ 0.249 µM); in the data set on Staphylococcus aureus [4], 0.013 µg/mL (≈ 0.0324 µM). Besides, the MIC came to 0.2 µg/mL (≈ 0.498 µM) against Streptococcus pyogenes, 0.025 µg/mL (≈ 0.0623 µM) in the data set on Streptococcus pneumoniae [5] and 0.1 µg/mL (≈ 0.249 µM) against Streptococcus mitis.

Take `N[C@@H]1[C@H]2CN(c3nc4c(cc3F)c(=O)c(C(=O)O)cn4-c3ccc(F)cc3F)C[C@@H]12` [TROVAFLOXACIN]: the MIC in the data set with Escherichia coli is no more than 0.003 µg/mL; against Enterococcus faecalis, 0.2 µg/mL (≈ 0.48 µM); in the data set on Klebsiella pneumoniae, 0.025 µg/mL (≈ 0.06 µM); against Pseudomonas aeruginosa, 0.2 µg/mL (≈ 0.48 µM); in data set [3], 0.05 µg/mL (≈ 0.12 µM); in the data set on Staphylococcus aureus [4], 0.013 µg/mL (≈ 0.0312 µM). Also, the MIC in the data set with Streptococcus pyogenes turned out to be 0.2 µg/mL (≈ 0.48 µM); against Streptococcus pneumoniae [5], 0.05 µg/mL (≈ 0.12 µM); in the data set on Streptococcus mitis it was 0.1 µg/mL (≈ 0.24 µM).

What is called MIC50 is the lowest concentration that inhibits either 50% of growth or 50% of the strains tested, depending on the study. Low values mean greater potency, high ones weaker potency. The MIC90 is the lowest concentration that inhibits either 90% of growth or 90% of the strains tested, depending on the study. As a reminder, the MIC is the lowest concentration found to suppress growth. The low end stands for a more susceptible organism, the high end for a less susceptible organism. One may read the solubility as the dissolved amount per volume that the medium holds. Read a low solubility as little dissolved substance.
